Measured values: paper PMC4936951 (Molecular pharmaceutics, 2016)
Several values for one entry are separate records, joined by “and”; a condition that tells them apart may be missing. Equal entries are not always repeated. Where two headings read alike, the source gives them in different places.

Experiments:
[1] = system: δOR+ (HCT 116/δOR) and δOR− (HCT 116) tumor xenografts; format: in vivo, athymic nude female mice; conditions: for Rate of uptake, Slope × 10^7 / Rate of clearance, Slope × 10^7: linear regression, n=5
Method in brief: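 Athymic nude female mice carried bilateral xenografts of 8×10^6 HCT 116 (left) and HCT 116/δOR (right) cells, grown to mean 500 mm3 by caliper (length×width²/2). Single i.v. dose of 4.5 nmol/kg. IVIS 200 Cy5 imaging at 3, 9, 15, 30, 45 min and 1.5, 3, 6, 12, 18, 24, 48, 72, 96, 168 h. Readout after background subtraction and pre-injection autofluorescence correction: ROI mean surface radiance in efficiency units.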

[2] = system: HCT 116/δOR cells; format: cell-based, human
Method in brief: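 HCT 116/δOR cells (DMEM/F12, 10% calf serum, 1% pen/strep) on glass-bottom dishes, PBS-rinsed, exposed to 2.5 nM agent in Fluorobrite DMEM at 37°C, 5% CO2. Imaged every 30 s for 15 min; then rinsed and imaged in fresh medium, 4 fields every 10 min to 24 h (40× oil, Cy5, 1.5 s). Per-cell ROI intensity×area gave cytoplasm and membrane (total minus cytoplasm) fluorescence; 11–25 cells/day, three days.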

[3] = molecular target: δ-opioid receptor; conditions: read-out: Ki (binding affinity); δ-opioid receptor antagonist; cited from earlier work
[4] = system: δOR+ (HCT 116/δOR) and δOR− (HCT 116) tumor xenografts; test: Dose determination by in vivo fluorescence imaging of bilateral tumor xenografts; set-up: species or system nu/nu mice; conditions: 50 nmol/kg i.v., 24 h post-administration
Method in brief: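 Female nu/nu mice received 8×10^6 cells, HCT 116 in the left flank and HCT 116/δOR in the right, and were imaged after 1 week. Dose given by tail-vein i.v. injection. Animals imaged immediately to confirm injection, then at 24 h, on an IVIS 200. Agent stored in dark aliquots at −80°C; animals kept in a dark chamber. Autofluorescence ratio taken from radiance in identical ROIs on background-subtracted Cy5 and autofluorescence images.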

[5] = system: HCT 116/δOR (positive) and HCT 116/RFP (negative) DWC tumors; test: Intravital confocal microscopy in dorsal skinfold window chamber; format: in vivo, mouse
Method in brief: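 Dorsal skinfold window chamber mice carrying HCT 116/δOR or HCT 116/RFP tumors received 45 nmol/kg via tail vein. Confocal imaging with 25× lens, 3570 pixels/min: continuous for 30 min, including 1, 1.5, 2 and 5 min frames, then further time points up to 24 h. Mean intensity ROIs placed in the vessel interior, in adjacent tumor tissue, and over tumor across time.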

[6] = system: tumors and organs (spleen, pancreas, liver, kidneys, GI tract, heart, lungs); test: Ex vivo biodistribution by fluorescence imaging of excised tumors and organs; format: in vivo, mice; conditions: 4.5 nmol/kg
Method in brief: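 Separate group of bilateral HCT 116 / HCT 116/δOR xenograft mice given 4.5 nmol/kg. At 0, 7.5 min, 15 min, 45 min, 3 h, 6 h, 24 h and 48 h: imaged in vivo, then euthanized. Tumors, spleen, pancreas, liver, kidneys, GI tract, heart and lungs excised and fluorescence-imaged ex vivo. Animals kept in low light after dosing.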

[7] = 45 nmol/kg via tail vein, δOR negative tumor vessel

Dmt-Tic-Lys(Cy5)-OH [Dmt-Tic-Cy5]
time of clearance from δOR− tumor (nearly pre-injection levels) ([1]; 4.5 nmol/kg i.v.): ≤ 6 h | time of maximum fluorescence in δOR− tumor ([1]; 4.5 nmol/kg i.v.): 15 min | time of maximum fluorescence signal in δOR+ tumor ([1]; 4.5 nmol/kg i.v.): 3 h | time of systemic clearance ([1]; 4.5 nmol/kg i.v., based on clearance from negative tumor): ≤ 6 h | enhancement in positive tumor relative to negative tumor ([1]; 4.5 nmol/kg, from 30 min to 96 h post-administration): > 3 fold | Mean FOE (+ tumor/− tumor) ([1]; 4.5 nmol/kg, time 0.15 h): 2.7 | Mean FOE (+ tumor/− tumor) ([1]; 4.5 nmol/kg, time 0.25 h): 2.7 | Mean FOE (+ tumor/− tumor) ([1]; 4.5 nmol/kg, time 0.50 h): 3.2 | Mean FOE (+ tumor/− tumor) ([1]; 4.5 nmol/kg, time 0.75 h): 4.5 | Mean FOE (+ tumor/− tumor) ([1]; 4.5 nmol/kg, time 1 h): 6.5 | Mean FOE (+ tumor/− tumor) ([1]; 4.5 nmol/kg, time 3 h): 9.7 | Mean FOE (+ tumor/− tumor) ([1]; 4.5 nmol/kg, time 6 h): 17.5 | Mean FOE (+ tumor/− tumor) ([1]; 4.5 nmol/kg, time 12 h): 13.5 | Mean FOE (+ tumor/− tumor) ([1]; 4.5 nmol/kg, time 18 h): 26.7 | Mean FOE (+ tumor/− tumor) ([1]; 4.5 nmol/kg, time 24 h): 20.6 | Mean FOE (+ tumor/− tumor) ([1]; 4.5 nmol/kg, time 48 h): 8.9 | Mean FOE (+ tumor/− tumor) ([1]; 4.5 nmol/kg, time 72 h): 10.8 | Mean FOE (+ tumor/− tumor) ([1]; 4.5 nmol/kg, time 96 h): 5.6 | Mean FOE (+ tumor/− tumor) ([1]; 4.5 nmol/kg, time 168 h): 1.8 | ratio of enhancement in target positive tumors ([1]; maintained from 6 h to 24 h post-administration): approximately 20 fold | Rate of uptake, Slope × 10^7 ([1]; δOR+ tumor, 0 to 0.75 h): 264 Efficiency/h | Rate of clearance, Slope × 10^7 ([1]; δOR+ tumor, 3 to 96 h): −1.45 Efficiency/h | Rate of uptake, Slope × 10^7 ([1]; δOR− tumor, 0 to 0.25 h): 211 Efficiency/h | Rate of clearance, Slope × 10^7 ([1]; δOR− tumor, 0.25 to 24 h): −14.6 Efficiency/h | maximum ratio of fluorescence inside (cytoplasm)/outside (cell membrane) ([2]; 2.5 nM): 1.69 | time to observed cell-surface labeling after addition of ligand ([2]; 2.5 nM): ~ 2 min and 2 min | period of gradual tumor cell internalization ([2]; after addition of agent): 6 h and ~ 7 h and 7 h | Ki [3]: 3 nM | fold of enhancement (FOE) δOR+ tumor relative to δOR− tumor [4]: 5 fold | time of clearance from tumor vasculature [5, 7]: ≤ 2 min | time to peak intensity in tumor vasculature [5, 7]: ≤ 1 min | time of highest fluorescence intensity in negative tumor (intravital) ([5]; 45 nmol/kg, HCT 116/RFP DWC tumor): 10 min | time of highest fluorescence intensity in positive tumor (intravital) ([5]; 45 nmol/kg, HCT 116/δOR DWC tumor): 30 min | time of clearance of fluorescence from negative tumor (intravital) ([5]; 45 nmol/kg, positive tumor still strong signal): ≤ 24 h | fluorescence signal in heart, lungs, GI tract, spleen and pancreas (ex vivo) [6]: minimal to no fluorescence signal | time of decrease to pre-injection levels in kidney and liver (ex vivo) ([6]; n=5): ≤ 24 h | time of highest fluorescence signal in kidney and liver (ex vivo) ([6]; n=5): 15 min
